This is a sample that favours compounds with a hit; in the whole collection about 1.9% have one here.
GRK2 inh = compounds blocking aptamer binding on GRK2 – biochemical, human GRK2, bead flow cytometry, HTS, primary screen; FAM-aptamer displacement from GRK2; AID 488847, 2010; inhibition of aptamer binding, % at 10 µM; hit rate 0.59% among 330,000; Beta-adrenergic receptor kinase 1 (Homo sapiens), P25098;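 active = inhibition of aptamer binding above 40%, roughly 3 SD of noise, on plates passing a quality check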;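 note: median bead fluorescence of bound FAM aptamer so fluorescent compounds give negative values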
SR-BI DiI-HDL act = activators of SR-BI mediated DiI-HDL uptake, primary screen, ldlA[mSR-BI] CHO cells, DiI fluorescence; hit rate 0.096% among 320,000; activation, % at 12.5 µM; 3 h; 100 = double the neutral-control signal; AID 504775, 2011;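 active = mean replicate activation of at least 60% and every replicate at or above 60%; inconclusive = mean or all-replicate condition met, but not both; inactive = mean below 60% and not all replicates reaching 60%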;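 note: 0% = median plate neutral-control signal and 100% = twice that signal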
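Test system: SR-BI-overexpressing, LDLR-lacking CHO cells; Also added: labelled HDL, 10 µg/mL; Measured by: bottom-read cell fluorescence after medium removal, ex 550/em 595 nm; Timing: 3 h uptake period with compound, 37 °C; Buffer or medium: F12, 0.5% BSA, 25 mM HEPES; Doses: single compound concentration, delivered by pin transfer.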
Rin1 Abl inh = inhibitors of Rin1-Abl protein binding, primary screen, biochemical, TR-FRET; hit rate 0.4% among 360,000; AID 588664, 2011; inhibition, % at 7.35 µM; in the data active = inhibition above about 5%, passing the limit was not always enough
SR-BI HDL uptake = inhibitors of SR-BI mediated HDL lipid uptake, primary screen, ldlA[mSR-BI] cells, fluorescence, single point; Scavenger receptor class B member 1 (Mus musculus), Q61009; hit rate 0.96% among 320,000; inhibition, % at 12.5 µM; ldlA[mSR-BI] CHO cells, DiI-HDL uptake fluorescence, 3 h;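 active = mean replicate inhibition of at least 70% and a set share of replicates each scoring 70 or more; inconclusive = meets just one of the two criteria; inactive = fails both criteria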;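 note: 0% = median of neutral control wells and 100% = median of positive control wells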
Target sequence (Q61009 whole entry, looked up): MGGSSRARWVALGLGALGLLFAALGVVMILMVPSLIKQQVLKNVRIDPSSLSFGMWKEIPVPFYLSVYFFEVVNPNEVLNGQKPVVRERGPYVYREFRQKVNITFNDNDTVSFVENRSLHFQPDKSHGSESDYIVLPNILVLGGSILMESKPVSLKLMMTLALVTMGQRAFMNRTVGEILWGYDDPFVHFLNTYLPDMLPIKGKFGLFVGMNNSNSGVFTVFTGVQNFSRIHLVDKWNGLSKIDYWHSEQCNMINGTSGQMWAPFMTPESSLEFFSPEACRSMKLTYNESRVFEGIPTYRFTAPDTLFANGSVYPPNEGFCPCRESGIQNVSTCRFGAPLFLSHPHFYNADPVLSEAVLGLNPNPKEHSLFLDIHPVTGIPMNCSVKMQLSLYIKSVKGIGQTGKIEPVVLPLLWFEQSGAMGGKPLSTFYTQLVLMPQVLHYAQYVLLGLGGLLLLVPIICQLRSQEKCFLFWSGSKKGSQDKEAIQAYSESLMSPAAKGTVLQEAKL
GRK2 inh confirm = GRK2 aptamer-displacing inhibitors, retest, confirmation, biochemical, cherry pick 1, bead flow cytometry; hit rate 4% among 2,000; aptamer displacement, % at 10 µM; AID 504451, 2011; bead-bound GRK2, FAM-aptamer displacement; shares compounds with GRK2 inh;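 active = aptamer displacement above 40%, near three times the noise of non-fluorescent compounds, on plates passing quality checks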;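 note: negative values mostly reflect intrinsic compound fluorescence rather than true enhancement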
Aptamer quench 1 = counter-screen for GRK2 aptamer inhibitors: fluorescent aptamer quenchers; shares compounds with GRK2 inh; Fluorescent RNA aptamer beads, quenching, flow cytometry; hits give high values; fluorescence change (kMESF span), kMESF (no concentration beside the values); 110 tested, under 10 active; AID 504521;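 active = compounds whose bead fluorescence drops by more than 37 kMESF across the dose range, marking them as dye quenchers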
FAM quench CP1 = quenches fluorescent RNA aptamer, GRK2 hit artifact; 2,000 tested, under 10 active; fluorescence response (% of DMSO), % at 10 µM; Carboxyfluorescein RNA aptamer on beads, flow cytometry quenching; hits give low values; shares compounds with GRK2 inh;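 active = compounds that quench the bead-bound fluorescent RNA probe, cutting fluorescence to under half of the solvent control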;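 note: counterscreen run without GRK2 so only probe quenching by compound is measured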
GRK2 CP2 = GRK2 aptamer-displacing inhibitors, hit retest, confirmation, biochemical, cherry pick 2, bead flow cytometry | shares compounds with GRK2 inh | bead-bound GRK2, FAM-aptamer displacement | inhibition of aptamer binding, % at 10 µM | 360 tested, under 10 active | AID 504782, 2011;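 active = inhibition of aptamer binding above 40%, about triple the noise seen with nonglowing compounds, on plates passing quality control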;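 note: negative values mostly come from compounds that fluoresce themselves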
FAM quench SP = counter-screen for GRK2 binding hits: quenchers of fluorescent RNA aptamer. shares compounds with GRK2 inh. carboxyfluorescein RNA aptamer beads, flow cytometry quenching; hits give low values. fluorescence response vs DMSO, % at 10 µM. 360 tested, under 10 active. AID 588494;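 active = response vs DMSO under 50%, meaning signal dropped by over half, treated as fluorescence quencher; inconclusive = no clear call, values can overlap the other calls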;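 note: labelled aptamer on streptavidin beads without GRK2 as a quench counter-screen; 100% = bead fluorescence of DMSO wells and lower means quenching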
* = called active by the depositor; ? = inconclusive; . = not tested or not shown.

SMILES | GRK2 inh | SR-BI DiI-HDL act | Rin1 Abl inh | SR-BI HDL uptake | GRK2 inh confirm | FAM quench CP1 | others
Cc1ccc(C)c(NC(=O)c2cnn3ccccc23)c1 | 28.0 | 17.5 | -0.2 | -17.5 | -1.0 | 101.2
Cc1cc(=O)oc2cc(OCC(=O)N/N=C/c3cc([N+](=O)[O-])ccc3O)ccc12 | 75.0* | -0.7 | -5.8 | 0.7 | -2.1 | 98.5
Cc1cc(C)cc(CC(=O)N2CCC2(C)C(=O)NS(=O)(=O)c2cccc(F)c2)c1 (stereo not drawn) | . | . | -1.4 | . | . | .
O=C(O)c1ccccc1N/N=C/C1=C(N2CCOCC2)C(=C\c2ccccc2)/CC1 | 1.0 | -24.1 | -3.2 | 24.1 | . | .
COc1cc(SSc2cc(OC)cc([N+](=O)[O-])c2N)c(N)c([N+](=O)[O-])c1 | 87.0* | -59.5 | -3.6 | 59.5 | -14.2 | 94.7
O=C(NCC(c1ccco1)N1CCCC1)c1cc2cc(Cl)ccc2o1 (stereo not drawn) | 0.0 | -9.0 | 0.9 | 9.0 | . | .
CCSC(=O)N=Nc1ccc(O)cc1 | . | 7.7 | -4.1 | -7.7 | . | .
C=CCNc1nc(C(=O)OCC(=O)NCc2cccc(Cl)c2)cs1 | 0.0 | 16.0 | 1.9 | -16.0 | . | .
C=CCSC1=C(C#N)C(c2ccccc2OCC)CC(=O)N1 (stereo not drawn) | 37.0 | -6.3 | 0.4 | 6.3 | 1.0 | 100.6
CC(C)NC(=O)Nc1ccc2c(c1)C(=O)N([C@H](C)CO)C[C@H](C)[C@@H](CN(C)S(=O)(=O)c1cn(C)cn1)O2 | 0.0 | 12.8 | -1.9 | -12.8 | . | .
CC(=O)Nc1cc(-c2ccoc2)cn2c(-c3ccccc3)cnc12 | . | . | -0.3 | . | . | .
Cn1c(N2CCN(C(c3ccccc3)c3ccccc3)CC2)nc2ccccc21 | 98.0* | -3.9 | 1.2 | 3.9 | -2.3 | 150.6
CCNc1nc(NCC)n2c(SCC(=O)Nc3ccc(C)c(C)c3)nnc2n1 | 78.0* | 34.8 | 1.1 | -34.8 | 56.6* | 154.9 | Aptamer quench 1=-6.6
COc1cccc(-c2nc(N3CCC(C)CC3)c3ccccc3n2)c1O | 91.0* | -71.4 | -1.3 | ? | 2.6 | 99.6
Cc1occc1C(=O)NCc1cccc(CNC(=O)c2ccoc2C)c1 | 47.0* | 1.9 | -1.0 | -1.9 | -0.1 | 98.2
Cc1ccc(C(CNS(=O)(=O)c2ccccc2)N2CCN(C)CC2)cc1 (stereo not drawn) | 0.0 | 1.5 | 4.4 | -1.5 | . | . | GRK2 CP2=5.5;FAM quench SP=99.0
O=C(NC1CCCCC1)N(c1ccccc1)c1nnc(-c2cccc([N+](=O)[O-])c2)s1 | . | . | -2.9 | . | . | .
CCCC(=O)Nc1nc(C(=O)OCC)cs1 | 0.0 | -7.3 | 1.5 | 7.3 | . | .
COc1ccc(S(=O)(=O)N2CCCCC2)cc1NC(=O)CCNC(=O)c1ccc(Cl)cc1 | 47.0* | -12.1 | 1.8 | 12.1 | 0.3 | 103.5 | GRK2 CP2=-7.5;FAM quench SP=106.0
CN(C)S(=O)(=O)c1cccc(C(=O)Nc2ccccc2)c1 | 0.0 | -22.5 | -1.4 | 22.5 | . | .
COc1ccc(NC(=O)c2cn(-c3ccccc3)nc2-c2ccncc2)cc1 | 0.0 | -49.3 | 1.0 | 49.3 | . | .
CCn1c(SCC(=O)N2CCCC2)nnc1-c1ccco1 | 47.0* | 8.4 | 1.1 | -8.4 | 3.2 | 95.4
COc1ccc(NC(=O)Nc2ccc(OC)cc2)cc1 | 1.0 | 43.0 | 0.5 | -43.0 | . | .
C=CCCC(=O)Nc1nc(C)c(-c2csc(Nc3ccc(Cl)cc3Cl)n2)s1 | 1.0 | -69.8 | 0.9 | 69.8 | . | .
CN(C)N1C(=O)c2c(Cl)c(Cl)c(Cl)c(Cl)c2C1=O | . | -2.8 | 3.0 | 2.8 | . | .
SMILES | GRK2 inh | SR-BI DiI-HDL act | Rin1 Abl inh | SR-BI HDL uptake | GRK2 inh confirm | FAM quench CP1 | others
Cc1ccc(C2=NN(C(=O)CCC(=O)O)C(c3cn(-c4ccccc4)nc3-c3ccc(C)cc3)C2)cc1 (stereo not drawn) | 7.0 | 15.6 | 3.2 | -15.6 | 0.1 | 103.0
COc1ccc(S(=O)(=O)CCC(=O)Nc2ccc(OC)cc2OC)cc1 | 4.0 | 9.6 | 2.2 | -9.6 | . | . | GRK2 CP2=-6.7;FAM quench SP=102.0
CCCCNC(=O)CNC(=O)c1nn(-c2ccc(OC)cc2OC)c(=O)c2ccccc12 | 8.0 | -5.3 | 7.5 | 5.3 | 0.3 | 94.3
CCC1CCCCN1Cc1nc2c(c(=O)n(C)c(=O)n2C)n1CC(C)C (stereo not drawn) | 0.0 | 33.0 | -0.8 | -33.0 | 4.1 | 97.1
Cc1ccc(S(=O)(=O)c2nc(S(=O)(=O)c3ccc(C)cc3)c(N3CCN(CCO)CC3)s2)cc1 | 0.0 | -2.1 | -0.1 | 2.1 | -3.0 | 97.1
CS(=O)(=O)N(CC(=O)O)c1cc(C(F)(F)F)ccc1Cl | 1.0 | 18.9 | -0.9 | -18.9 | . | .
CCCCc1nnc(NC(=O)CCS(=O)(=O)c2ccc(C)cc2)s1 | 1.0 | 15.2 | 0.9 | -15.2 | -0.7 | 106.9
CC(C)(C)c1ccc(C2C3=C(CCCC3=O)NC3=C2C(=O)c2ccccc23)cc1 (stereo not drawn) | 51.0* | 15.6 | -7.4 | -15.6 | 0.8 | 99.4
O=S1(=O)CCC(N=Nc2c(O)n(Cc3ccccc3)c3ccccc23)C1 (stereo not drawn) | 66.0* | -11.4 | -0.9 | 11.4 | -1.2 | 99.2
CCCCC1(C)OC(=O)C(=Cc2ccc(-c3ccc(Cl)c(C(=O)O)c3)o2)C(=O)O1 (stereo not drawn) | 55.0* | . | -1.8 | . | -0.9 | 95.2
COc1ccc(NC(=O)CCCNC(=O)Cn2cnc3sc(C)c(C)c3c2=O)cc1Cl | 0.0 | . | -3.5 | . | . | .
O=C(NN1C(=O)/C(=C/C=C/c2ccccc2)SC1=S)c1ccncc1 | 3.0 | -1.6 | 2.8 | 1.6 | . | .
COc1cccc(/C=N/NC(=O)c2ccc(-n3cnnn3)cc2)c1 | . | -24.5 | 1.4 | 24.5 | . | .
Cc1cc(CNCc2cn(C)nc2-c2ccc(Oc3ccccc3)cc2)on1 | 100.0* | -2.2 | -1.4 | 2.2 | -0.5 | 101.1
O=C(O)C[C@H]1c2cc(F)ccc2S(=O)(=O)N1C1CCCC1 | 44.0* | 5.5 | -2.9 | -5.5 | -2.0 | 98.2
Cn1cc(S(=O)(=O)N2CCOCC2)cc1C(=O)NCc1ccccc1Cl | 0.0 | 8.7 | -3.7 | -8.7 | 2.0 | 99.1
